Assay results collected from several papers.
Compare with care: the assays were run in different laboratories.
Cell line: CCRF-CEM
Read-out: cell growth or viability

Structure (SMILES)	technique	time	IC50
CC(C(=O)NCCc1ccccc1)c1cccc(C(OC(=O)NCCc2ccccc2)c2ccccc2)c1 (centres unmarked)	–	72 h	14 µM
COc1ccc2c(N)c(C(=O)c3cc(OC)c(OC)c(OC)c3)sc2c1	–	48 h	0.0077 µM
CC(C(=O)NC1CCCCC1)c1cccc(C(OC(=O)NC2CCCCC2)c2ccccc2)c1 (centres unmarked)	–	72 h	15 µM
O=C(c1ccccc1)c1cc2c(-c3ccccc3)c(O)ccc2o1	–	72 h	34 µM
CC(C(=O)NOCc1ccccc1)c1cccc(C(OC(=O)NOCc2ccccc2)c2ccccc2)c1 (centres unmarked)	–	72 h	14 µM
N#Cc1ccc(NC(=S)NN=Cc2ccc(F)cc2)cc1	–	72 h	38 µg/mL
COc1cc(C(=O)c2cc3c(-c4ccccc4)c(OC)ccc3o2)cc(OC)c1OC	–	72 h	> 50 µM
COc1ccc2[nH]cc(CCNc3nccc(Nc4cccc5c4ccn5C)n3)c2c1	fluorescence	72 h	0.01 µM
CSc1ccc(NC(=S)NN)cc1	–	72 h	20 µg/mL
CC(C(=O)NC1CCCC1)c1cccc(C(OC(=O)NC2CCCC2)c2ccccc2)c1 (centres unmarked)	–	72 h	12 µM
N#Cc1ccc(NC(=S)NN)cc1	–	72 h	21 µg/mL
COc1ccc2c(N)c(C(=O)c3cc(OC)c(OC)c(OC)c3)n(C)c2c1	–	72 h	0.071 µM
N#Cc1ccc(NC(=S)NN=Cc2ccc([N+](=O)[O-])cc2)cc1	–	72 h	> 200 µg/mL
COc1ccc2c(N)c(C(=O)c3cc(OC)c(OC)c(OC)c3)[nH]c2c1	–	72 h	0.32 µM
